In ChEMBL document CHEMBL5303300, “EUbOPEN Chemogenomics Library - Multiplex” (2023):
Several values for one entry are separate records, joined by “and”; a condition that tells them apart may be missing. Identical values can stand only once.

Assays:
Fibroblast = test: Multiplex assay against human fibroblast; type: toxicity, cell-based; settings: number of replicates 2
How it was run: (§1)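 Values for tubulin, mitochondrial-mass and membrane-permeability phenotypes are per cents of cells with healthy nuclei. These cells were identified by CellPathfinder machine-learning gating of live cells that had been stained at seeding with Hoechst33342, BioTracker Green Microtubule Cytoskeleton Dye, MitoTracker Red and Annexin V Alexa Fluor 680 and imaged on a CQ1 microscope at 37°C and 5% CO2 after compound addition. The gating first set Hoechst high-intensity objects apart from normal cells, then split normal cells into healthy, pyknosed or fragmented nuclei, and pyknosed cells into mitotic or apoptotic.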

HEK-293T = test: Multiplex assay against HEK293T; type: toxicity, cell-based; settings: human, number of replicates 2; how it was run: as §1
[1] = 12 h, 1 µM, compound concentration 1 uM
[2] = 12 h, 10 µM, compound concentration 10 uM
[3] = 24 h, 1 µM, compound concentration 1 uM
[4] = 24 h, 10 µM, compound concentration 10 uM
[5] = 48 h, 1 µM, compound concentration 1 uM
[6] = 48 h, 10 µM, compound concentration 10 uM

## COc1cc(OC)cc(C(=O)NNC(=O)Nc2cccc3ccccc23)c1
Fibroblast; [1]
  Population Apoptotic (%): 32% and 47%
  Population Fragmented Nuclei (%): 6% and 18%
  Population Healthy Nuclei (%): 77% and 72%
  Population Hoechst High Intensity Objects (%): 0%
  Population Membrane Permeable-Phenotype (%): 3%
  Population Mitochondria Different-Phenotype (%): 0% and 1%
  Population Mitotic Cells (%): 67% and 52%
  Population Normal (%): 100%
  Population Pyknosed Nuclei (%): 15% and 8%
  Population Tubulin-Different-Phenotype (%): 10% and 5%
  Total Cell Count: 196 and 216
Fibroblast; [2]
  Population Apoptotic (%): 34% and 37%
  Population Fragmented Nuclei (%): 9% and 7%
  Population Healthy Nuclei (%): 70% and 85%
  Population Hoechst High Intensity Objects (%): 0%
  Population Membrane Permeable-Phenotype (%): 3% and 2%
  Population Mitochondria Different-Phenotype (%): 1% and 0%
  Population Mitotic Cells (%): 65% and 62%
  Population Normal (%): 100%
  Population Pyknosed Nuclei (%): 20% and 7%
  Population Tubulin-Different-Phenotype (%): 12% and 6%
  Total Cell Count: 159 and 228
Fibroblast; [3]
  Population Apoptotic (%): 41% and 50%
  Population Healthy Nuclei (%): 87% and 76%
  Population Hoechst High Intensity Objects (%): 0%
  Population Membrane Permeable-Phenotype (%): 3% and 1%
  Population Mitochondria Different-Phenotype (%): 2% and 0%
  Population Mitotic Cells (%): 58% and 50%
  Population Normal (%): 100%
  Population Pyknosed Nuclei (%): 8% and 6%
  Population Tubulin-Different-Phenotype (%): 11% and 3%
  Total Cell Count: 199 and 203
Fibroblast; [4]
  Population Apoptotic (%): 38% and 25%
  Population Fragmented Nuclei (%): 10%
  Population Healthy Nuclei (%): 77% and 85%
  Population Hoechst High Intensity Objects (%): 0%
  Population Membrane Permeable-Phenotype (%): 3% and 0%
  Population Mitochondria Different-Phenotype (%): 2% and 0%
  Population Mitotic Cells (%): 61% and 75%
  Population Normal (%): 100% and 99%
  Population Pyknosed Nuclei (%): 11% and 3%
  Total Cell Count: 155 and 236
Fibroblast; [5]
  Population Apoptotic (%): 62% and 56%
  Population Fragmented Nuclei (%): 7% and 15%
  Population Healthy Nuclei (%): 88% and 78%
  Population Hoechst High Intensity Objects (%): 0%
  Population Membrane Permeable-Phenotype (%): 1% and 2%
  Population Mitochondria Different-Phenotype (%): 0%
  Population Mitotic Cells (%): 37% and 43%
  Population Normal (%): 100%
  Population Pyknosed Nuclei (%): 3% and 6%
  Population Tubulin-Different-Phenotype (%): 5% and 1%
  Total Cell Count: 213 and 238
Fibroblast; [6]
  Population Apoptotic (%): 66% and 70%
  Population Fragmented Nuclei (%): 12% and 9%
  Population Healthy Nuclei (%): 82% and 86%
  Population Hoechst High Intensity Objects (%): 0%
  Population Membrane Permeable-Phenotype (%): 5% and 0%
  Population Mitochondria Different-Phenotype (%): 0%
  Population Mitotic Cells (%): 33% and 30%
  Population Normal (%): 99%
  Population Pyknosed Nuclei (%): 5% and 4%
  Population Tubulin-Different-Phenotype (%): 8% and 1%
  Total Cell Count: 165 and 243
HEK-293T; [1]
  Population Apoptotic (%): 42% and 53%
  Population Fragmented Nuclei (%): 2% and 1%
  Population Healthy Nuclei (%): 86% and 85%
  Population Hoechst High Intensity Objects (%): 4%
  Population Membrane Permeable-Phenotype (%): 1% and 2%
  Population Mitochondria Different-Phenotype (%): 14% and 16%
  Population Mitotic Cells (%): 57% and 46%
  Population Normal (%): 95%
  Population Pyknosed Nuclei (%): 10% and 13%
  Population Tubulin-Different-Phenotype (%): 43% and 47%
  Total Cell Count: 709 and 572
HEK-293T; [2]
  Population Apoptotic (%): 42% and 34%
  Population Fragmented Nuclei (%): 3%
  Population Healthy Nuclei (%): 84% and 83%
  Population Hoechst High Intensity Objects (%): 6% and 4%
  Population Membrane Permeable-Phenotype (%): 5% and 4%
  Population Mitochondria Different-Phenotype (%): 15% and 12%
  Population Mitotic Cells (%): 57% and 65%
  Population Normal (%): 93% and 95%
  Population Pyknosed Nuclei (%): 12% and 13%
  Population Tubulin-Different-Phenotype (%): 60% and 46%
  Total Cell Count: 571 and 696
HEK-293T; [3]
  Population Apoptotic (%): 25% and 34%
  Population Fragmented Nuclei (%): 3%
  Population Healthy Nuclei (%): 90% and 89%
  Population Hoechst High Intensity Objects (%): 8% and 6%
  Population Membrane Permeable-Phenotype (%): 2%
  Population Mitochondria Different-Phenotype (%): 4%
